CTSL1 counter = counter-screen for PFM18AAP inhibitors: inhibitors of F. hepatica cathepsin L1; AID 1906; hit rate 0.49% among 300,000; recombinant F. hepatica cathepsin L1, Z-Leu-Arg-MCA fluorescence; inhibition, % at 5.96 µM;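 active = inhibition above the mean of all tested compounds plus 3 SD, set per screening campaign, cut at about 17% in these data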
GSTO1 inh = blocks human GSTO1 in RBBP9 counter-screen; hit rate 1.1% among 300,000; inhibition, % at 5.96 µM; recombinant GSTO1, activity-based probe fluorescence polarization; P78417; AID 1974;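 active = inhibition above the campaign mean inhibition plus 3 SD, cut at about 35% in these data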
PAD4 FP inh = blocks human protein arginine deiminase 4. inhibition, % at 6.36 µM. recombinant PAD4, RCA probe fluorescence polarization. AID 485272. hit rate 0.41% among 330,000;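 active = percent inhibition above a cutoff equal to the mean of all tested compounds plus 3 SD, cut at about 15% in these data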
Target sequence (Q9UM07 whole entry, looked up): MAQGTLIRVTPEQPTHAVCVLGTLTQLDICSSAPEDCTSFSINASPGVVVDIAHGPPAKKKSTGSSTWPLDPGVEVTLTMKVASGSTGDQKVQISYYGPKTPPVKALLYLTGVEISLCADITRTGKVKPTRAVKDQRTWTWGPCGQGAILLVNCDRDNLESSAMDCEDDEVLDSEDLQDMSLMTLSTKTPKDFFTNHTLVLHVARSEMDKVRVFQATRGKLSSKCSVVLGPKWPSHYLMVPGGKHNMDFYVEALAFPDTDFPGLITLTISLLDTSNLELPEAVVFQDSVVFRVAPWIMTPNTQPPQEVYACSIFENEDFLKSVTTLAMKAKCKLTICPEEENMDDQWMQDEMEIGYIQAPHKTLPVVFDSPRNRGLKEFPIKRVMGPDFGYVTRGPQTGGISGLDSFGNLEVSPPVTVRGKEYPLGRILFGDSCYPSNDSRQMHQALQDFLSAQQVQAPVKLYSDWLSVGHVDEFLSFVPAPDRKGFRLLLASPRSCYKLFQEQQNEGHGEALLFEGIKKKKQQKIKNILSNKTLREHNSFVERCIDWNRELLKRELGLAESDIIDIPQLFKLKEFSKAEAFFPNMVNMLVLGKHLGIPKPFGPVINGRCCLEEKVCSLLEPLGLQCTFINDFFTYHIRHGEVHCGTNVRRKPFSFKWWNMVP
TDP2 inh = blocks human TDP2 phosphodiesterase activity; inhibition, % at 12.8 µM; hit rate 0.34% among 370,000; AID 720702; O95551; recombinant TDP2, T5PNP hydrolysis, p-nitrophenol absorbance 415 nm;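 active = inhibition above the mean of all tested compounds plus 3 SD, set per campaign, cut at about 25% in these data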
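Test system: human TDP2 enzyme; Input: 120 nM TDP2 per well; Buffer or medium: Mg2+-containing Tris-HCl buffer, pH 7.5; Reagent: 5 mM T5PNP; Dosing: 12.8 µM single point, 1% DMSO; Incubation: reaction 2 h, 37 °C; Detection: p-Nitrophenol epi absorbance; Read-out: % inhibition relative to enzyme-containing and enzyme-free wells; Replicates: single well per compound.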
GSTO1 inh conf = GSTO1 (human) inhibition, confirmation | hit rate 54% among 2,400 | AID 2176 | recombinant GSTO1, probe fluorescence polarization | shares compounds with GSTO1 inh | inhibition, % at 5.96 µM;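 active = inhibition above the primary screen's cutoff, its mean inhibition plus 3 SD, cut at about 35% in these data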;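 note: loss of polarization as inhibitors block binding of rhodamine sulfonate ester activity probe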
GSTO1 ABPP inh = inhibitors of recombinant human GSTO1 | shares compounds with GSTO1 inh | gel ABPP SE-Rh probe fluorescence | inhibition, % at 1 µM | hit rate 30% among 130 | AID 463110;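 active = inhibition of the enzyme GSTO1 above about 75%, limit read from the data; inactive = inhibition below that limit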
Of the large screens only hits and unclear results are named; the others gave an inactive call (follow-up assays come after a bar, where shown); ! = a repeat was not active. Sampled rows, rich in hits. Any-hit rate of the full collection: about 1.4%.

CCOCC(=O)NC1CCSC1=O (centres undefined)	none
NCC(O)c1cc(O)c(O)cc1F (centres undefined)	GSTO1 inh 50 | GSTO1 inh conf inactive
O=C(CCl)NCC1CCCO1 (centres undefined)	GSTO1 inh 51 | GSTO1 inh conf 65
CCN(CC)C(=O)c1ccc2c(c1)C1C(Cl)C(Sc3ccccc3[N+](=O)[O-])CC1C(C(=O)O)N2 (centres undefined)	GSTO1 inh 52 (no result: TDP2 inh) | GSTO1 inh conf 49
COCCCn1c(N)c(C(=O)Nc2ccccc2)c2nc3ccccc3nc21	none
CN(C)C1C(=O)C(C(N)=O)=C(O)C2(O)C(=O)C3=C(O)c4c(O)cccc4C(C)(O)C3CC12 (centres undefined)	GSTO1 inh 70 (no result: TDP2 inh) | GSTO1 inh conf inactive
C[C@H]1[C@@H](c2ccccc2)O[C@@H](c2ccccc2Br)N1C	none
Cc1ccc(OCCSC2=NN2c2cc(C)nc(N)n2)cc1	none
Cc1ccc(Oc2cc(NN3CCCCC3)c([N+](=O)[O-])cc2[N+](=O)[O-])c([N+](=O)[O-])c1	none
Cc1ccccc1NC(=O)CCl	GSTO1 inh 63 | GSTO1 inh conf 78
O=C(NC1(C(F)(F)F)Oc2ccccc2O1)N1CCC2(CC1)OCCO2	GSTO1 inh 42 | GSTO1 inh conf inactive
CN1CCc2cc(O)cc3c2[C@H]1Cc1ccc(O)c(O)c1-3	GSTO1 inh 99 | GSTO1 inh conf inactive
Cc1nc(CCl)cc(=O)[nH]1	GSTO1 inh 69 | GSTO1 inh conf 77 | GSTO1 ABPP inh inactive
COCCN(C(=O)COC(=O)Cc1ccccc1)c1c(N)n(Cc2ccccc2)c(=O)[nH]c1=O	none
CCOC(=O)c1c(N)n(CCN2CCCCC2)c2nc3ccccc3nc12	none
O=[N+]([O-])c1oc2ccc3ccccc3c2c1CCO	none (no result: CTSL1 counter, GSTO1 inh, PAD4 FP inh)
O=c1c2ccccc2nc(/C=C/c2ccccc2)n1-c1ccc(O)cc1	none
Cc1cc(OCC(=O)NCc2ccc(S(N)(=O)=O)cc2)c2c3c(c(=O)oc2c1)CCC3	none
CN(C)C(=S)SSC(=S)N(C)C	none
O=C1NC(=O)C(=CN2CCc3ccccc32)C(=O)N1	GSTO1 inh 39 | GSTO1 inh conf inactive
CN(C)[C@@H]1C(=O)C(C(N)=O)=C(O)[C@@]2(O)C(=O)C3=C(O)c4c(O)cccc4[C@@](C)(O)C3[C@H](O)C12 (some centres undefined)	GSTO1 inh 62 | GSTO1 inh conf 66!
COP(=O)(OC)C(O)C(Cl)(Cl)Cl (centres undefined)	GSTO1 inh 44 (no result: TDP2 inh) | GSTO1 inh conf inactive
COc1ccc(C)cc1NC(=O)c1c(C)nn(Cc2ccccc2)c1Cl	none
NP(=O)(Nc1ccccc1)Nc1ccccc1	none (no result: CTSL1 counter, GSTO1 inh, PAD4 FP inh)
CCOCN(C(=O)CCl)c1c(C)cccc1CC	GSTO1 inh 83 | GSTO1 inh conf 92 | GSTO1 ABPP inh inactive
CCC(C)NC(=O)c1c(N)n(Cc2ccc3c(c2)OCO3)c2nc3ccccc3nc12 (centres undefined)	GSTO1 inh 53 | GSTO1 inh conf inactive
CC(C)Oc1ccc(Cc2c(O)[nH]c(=O)[nH]c2=O)cc1	GSTO1 inh 40 | GSTO1 inh conf inactive
COP(=S)(OC)SCN1C(=O)c2ccccc2C1=O	GSTO1 inh 38 | GSTO1 inh conf 60
Cc1cc(C)cc(N2C(=O)NC(=O)/C(=C\c3cc(C)n(C)c3C)C2=O)c1	none
O=C1NC(=O)N(CC2CCCO2)C(=O)/C1=C/c1cccs1 (centres undefined)	none
CCN(CC)c1ccc(/C=C2/C(=O)NC(=O)N(CC3CCCO3)C2=O)cc1 (centres undefined)	GSTO1 inh 43 | GSTO1 inh conf inactive
COc1ccccc1CN1CCN(C(=O)COc2cccc(C)c2)CC1	none
CCCN1CCC[C@H](c2cccc(O)c2)C1	none
NCCCC(=O)OC1N=C(c2ccccc2Cl)c2cc(Br)ccc2NC1=O (centres undefined)	none
O=C(NC1(C(F)(F)F)Oc2ccc(Cl)cc2O1)N1CCC2(CC1)OCCO2 (centres undefined)	GSTO1 inh 62 | GSTO1 inh conf inactive
O=c1c2ccccc2nc(/C=C/c2ccc(O)c(O)c2)n1-c1ccccc1	GSTO1 inh 44 | GSTO1 inh conf inactive
O=P1(Oc2ccccc2)C[C@@H](O)[C@@H](O)[C@H](COCc2ccccc2)O1 (some centres undefined)	GSTO1 inh 73 | GSTO1 inh conf inactive
